Data set [1] has as its target Coagulation factor X (Homo sapiens, UniProt P00742). Nature of the data set: Binding affinity against human coagulation factor X.
A further data set has as its target Serine protease 1 (Homo sapiens, UniProt P07477). Nature of the data set: Binding affinity against human trypsin. The procedure, abridged: (§1)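 Human purified enzymes in 0.1 M sodium phosphate, 0.2 M NaCl, 0.5% PEG 6000, pH 7.4. Inhibitor at 0.00316–10 μM in 8 half-log steps. Substrate S2222 for fXa and trypsin, S2366 for thrombin. Hydrolysis rate read at 405 nm over 30 min, with uninhibited controls. Ki calculated from % activity, Km and substrate concentration. Run in duplicate against internal standards.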

The target of a further data set is Prothrombin (Homo sapiens, UniProt P00734). Put plainly: Binding affinity against human thrombin. A digest of the protocol:
as §1

Data set [2] can be described thus: (§2) Half life period of the compound. The data set is classed as ADME. The procedure, abridged:
(§3)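 Given intravenously (rabbit: 10 mg/kg/h infusion over 60 min; dog: iv). Plasma protein-precipitated with acetonitrile; quantitation limit 5 nM. Noncompartmental fit. Half-life by nonlinear regression, AUC by trapezoidal rule. Clearance = dose/AUC0→∞. Vdss = Cl × MRT, with MRT = AUMC/AUC.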

Data set [3] is described as follows: plasma clearance in dog. The data set is classed as ADME, organism-based, Canis lupus familiaris. The procedure, abridged:
as §3

The nature of data set [4]: Distribution volume at steady state in dog. The conditions noted are these: in vivo, read-out: Vdss. Type of data set: ADME, organism-based, Canis lupus familiaris. The procedure, abridged:
as §3

The target of data set [5] is T1, Coagulation factor X (Oryctolagus cuniculus, UniProt O19045).
T1 sequence (O19045 whole entry): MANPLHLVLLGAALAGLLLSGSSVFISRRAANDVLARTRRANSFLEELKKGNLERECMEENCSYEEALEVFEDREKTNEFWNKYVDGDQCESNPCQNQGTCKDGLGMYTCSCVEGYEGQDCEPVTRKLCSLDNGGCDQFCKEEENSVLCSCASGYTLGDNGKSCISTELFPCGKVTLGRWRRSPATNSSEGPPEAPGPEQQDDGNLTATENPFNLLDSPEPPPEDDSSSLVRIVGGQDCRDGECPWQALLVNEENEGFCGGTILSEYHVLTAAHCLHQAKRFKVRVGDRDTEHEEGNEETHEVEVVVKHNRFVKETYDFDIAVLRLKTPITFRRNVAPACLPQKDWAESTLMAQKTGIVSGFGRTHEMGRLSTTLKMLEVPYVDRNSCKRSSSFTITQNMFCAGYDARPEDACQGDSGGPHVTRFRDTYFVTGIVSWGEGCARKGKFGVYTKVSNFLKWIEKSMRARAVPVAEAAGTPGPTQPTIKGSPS
Nature of the data set: Binding affinity against fXa from rabbit purified enzyme.

A short description of data set [6]: Cmax values of the compound. The data set is classed as ADME, organism-based. The conditions noted are these: in vivo. A digest of the protocol:
as §3

For data set [7], the species on record is Oryctolagus cuniculus. Put plainly: Tested for inhibition of thrombus formation using arterio-venous shunt device in rabbit. Type of data set: functional. The procedure, abridged:
(§4)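 Rabbit arteriovenous shunt containing silk thread; blood circulated 40 min, then the thread and thrombus were weighed. Compound or saline vehicle infused iv via jugular vein from 1 h before circulation through the end (100 min total). Percent inhibition of thrombus weight per treatment group; ID50 estimated by linear regression.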

The nature of data set [8]: as §2. Type of data set: ADME. A digest of the protocol: as §3
This is another data set of the same source.

In data set [9] the target is T1, Coagulation factor X. Put plainly: Binding affinity against Coagulation factor X from rabbit purified enzyme.
The test system of data set [10] is Oryctolagus cuniculus. Put plainly: Tested for inhibition of thrombus formation using arterio-venous shunt device in rabbit at 0.008-1 mg/kg/h. The data set is classed as functional. A digest of the protocol: as §4
Data set [11] is described as follows: plasma clearance in rabbit.
Data set [12] is filed under the species Oryctolagus cuniculus. Put plainly: Distribution volume at steady state in rabbit. To be noted: in vivo, read-out: Vdss.

The structures appear in SMILES notation. Where “and” joins values, the source holds several entries; their conditions need not be identical. Equal values may be shown once.

Chain of Coagulation factor X (Homo sapiens, UniProt P00742) (P00742 41-179 limits assumed): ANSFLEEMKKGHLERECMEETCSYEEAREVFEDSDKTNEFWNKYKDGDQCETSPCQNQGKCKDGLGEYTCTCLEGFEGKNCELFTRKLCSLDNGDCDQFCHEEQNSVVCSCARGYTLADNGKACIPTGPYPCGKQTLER
Chain of Coagulation factor X (Homo sapiens, UniProt P00742) (P00742 235-488 limits assumed): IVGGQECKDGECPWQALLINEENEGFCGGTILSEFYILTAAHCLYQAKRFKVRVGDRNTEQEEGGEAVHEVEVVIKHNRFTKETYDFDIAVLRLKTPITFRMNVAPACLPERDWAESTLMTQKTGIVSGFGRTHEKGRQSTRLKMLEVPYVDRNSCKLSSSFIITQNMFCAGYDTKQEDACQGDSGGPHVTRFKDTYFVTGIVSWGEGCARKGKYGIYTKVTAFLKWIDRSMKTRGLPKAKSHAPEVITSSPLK
Chain of Serine protease 1 (P07477 whole entry): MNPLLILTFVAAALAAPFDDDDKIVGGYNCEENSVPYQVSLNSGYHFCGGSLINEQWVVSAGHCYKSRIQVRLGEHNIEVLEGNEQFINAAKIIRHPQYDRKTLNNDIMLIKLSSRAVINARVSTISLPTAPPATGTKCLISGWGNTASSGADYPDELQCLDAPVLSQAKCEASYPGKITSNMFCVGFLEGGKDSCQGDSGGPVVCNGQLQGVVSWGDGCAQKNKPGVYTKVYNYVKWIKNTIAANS

As to `CCCNS(=O)(=O)c1ccccc1-c1ccc(NC(=O)Cc2c[nH]c3ccc(C(=N)N)cc23)cc1`, the results for the Ki at Coagulation factor X [1], at Serine protease 1 and on Prothrombin were 8 nM, 180 nM and 400 nM, respectively.
For `N=C(N)c1ccc2c(c1)C(CC(=O)Nc1ccc(-c3ccccc3S(N)(=O)=O)cc1)CN2` (single isomer, unassigned; (-)), the values for the inhibitory constant (Ki) on Coagulation factor X [1], on Serine protease 1 and at Prothrombin were 52 nM, 400 nM and 17000 nM, respectively.
For `N=C(N)c1ccc2ncn(CC(=O)c3ccc(-c4ccccc4S(N)(=O)=O)cc3)c2c1`, in that order: 240 nM, 300 nM and 2800 nM.
On the same counts, the results for `CN(C)S(=O)(=O)c1ccccc1-c1ccc(NC(=O)Cc2c[nH]c3ccc(C(=N)N)cc23)cc1` are 7 nM, 390 nM and 1700 nM.
With `N=C(N)c1ccc2ncn(CC(=O)c3ccc(-c4ccccc4)cc3)c2c1`, the inhibition constant Ki was found to be 120 nM at Coagulation factor X [1], 320 nM on Serine protease 1 and 1200 nM on Prothrombin.
On the same counts, the results for `Cn1cc(CC(=O)Nc2ccc(-c3ccccc3S(N)(=O)=O)cn2)c2cc(C(=N)N)ccc21` are 89 nM, 1500 nM and 21000 nM.
On to `CCNS(=O)(=O)c1ccccc1-c1ccc(NC(=O)Cc2c[nH]c3ccc(C(=N)N)cc23)cc1`, for which the inhibitory constant (Ki) at Coagulation factor X [1] stood at 4.1 nM; at Serine protease 1 it was 160 nM; at Prothrombin, 800 nM.
For `CNS(=O)(=O)c1ccccc1-c1ccc(NC(=O)Cc2c[nH]c3ccc(C(=N)N)cc23)cc1`, the inhibitory constant (Ki) on Coagulation factor X [1] is 3.4 nM; on Serine protease 1, 120 nM; at Prothrombin, 900 nM.
Regarding `N=C(N)c1ccc2[nH]cc(CC(=O)Nc3ccc(-c4ccccc4S(N)(=O)=O)cc3)c2c1`, the results for the half-life in data set [2] and in data set [8] were 1.22 h and 0.79 h, respectively. Moreover, in [3], the clearance is 20.3 mL/min/kg. Besides, the Vd in data set [4] turned out to be 0.38 L/kg. Moreover, the Ki on Serine protease 1 is 160 nM; on Coagulation factor X [5], 6 nM; on Prothrombin, 1600 nM and 900 nM. The maximum concentration (Cmax) in data set [6] was 1510 nM and 8700 nM. Further, in the data set listed under Oryctolagus cuniculus [7], the ID50 came to 1.7 µM/h/kg.
Turning to `N=C(N)c1ccc2c(c1)ncn2CC(=O)Nc1ccc(-c2ccccc2)cc1`, the inhibition constant (Ki) on Coagulation factor X [1] is 3900 nM; on Serine protease 1 it was greater than 2500 nM; at Prothrombin, 12500 nM.
`N=C(N)c1ccc2[nH]cc(CC(=O)Nc3ccc(-c4ccccc4S(N)(=O)=O)cc3Br)c2c1` had a clearance in data set [3] of 22.3 mL/min/kg. In addition, the Ki on Coagulation factor X [1] was 0.32 nM; on Serine protease 1 it was 120 nM; on Prothrombin it was 200 nM; on Coagulation factor X [9] it was 0.9 nM. The Vd in data set [4] turned out to be 0.67 L/kg. Besides, the highest level in data set [6] (Cmax) was 1430 nM. In addition, the half-life in [8] is 1.8 h. This compound also gave an ID50 in the data set on Oryctolagus cuniculus [10] of 0.14 µM/h/kg.
Regarding `N=C(N)c1ccc2cnn(CC(=O)Nc3ccc(-c4ccccc4S(N)(=O)=O)cn3)c2c1`, the inhibitory constant (Ki) on Coagulation factor X [1] worked out at 3.1 nM; on Serine protease 1, 41 nM; on Prothrombin, 6800 nM.
Take `CCOC(=O)C(CCc1cccc(C(=N)N)c1)Cn1cnc2cc(C(=N)N)ccc21` (stereo not drawn): the results for the Ki at Serine protease 1 and on Prothrombin were 220 nM and 2000 nM, respectively.
In data set [3], `N=C(N)c1ccc2[nH]cc(CC(=O)Nc3ccc(-c4ccccc4S(N)(=O)=O)cc3F)c2c1` showed a clearance of 18.3 mL/min/kg. For the same compound, the figures for the Ki on Coagulation factor X [1], on Serine protease 1 and on Prothrombin were 3.1 nM, 270 nM and 2100 nM, respectively. The Vd in data set [4] amounted to 0.87 L/kg. Moreover, in [6], the concentration peaked (Cmax) at 1630 nM. The compound further showed a half-life in data set [8] of 2.5 h.
On to `N=C(N)c1ccc2c(c1)ncn2CC(=O)c1ccc(-c2ccccc2)cc1`, for which the inhibition constant (Ki) on Prothrombin was greater than 21000 nM.
The compound `N=C(N)c1ccc2ncn(CC(=O)Nc3ccc(-c4ccccc4S(N)(=O)=O)cc3)c2c1` had a half-life in data set [2] of 0.96 h. For the same compound, the inhibition constant (Ki) at Coagulation factor X [1] amounted to 2.4 nM; on Serine protease 1, 47 nM; on Prothrombin, 2200 nM. In [11], this compound had a clearance of 73.3 mL/min/kg. In [6], this compound came in with a Cmax of 3850 nM. Also, in the data set filed under Oryctolagus cuniculus [12], the Vd amounted to 3.04 L/kg.
Regarding `N=C(N)c1ccc2c(c1)C(CC(=O)Nc1ccc(-c3ccccc3S(N)(=O)=O)cc1)CN2` (single isomer, unassigned; (+)), the values for the inhibitory constant (Ki) at Coagulation factor X [1], at Serine protease 1 and on Prothrombin were 0.71 nM, 140 nM and 1500 nM, respectively.
For `N=C(N)c1ccc2ncn(CC(=O)Nc3ccc(-c4ccccc4)cc3)c2c1`, in that order: 220 nM, 480 nM and 4700 nM.
As for `CCOC(=O)C(CCc1ccc(C(=N)N)cc1)Cn1cnc2ccc(C(=N)N)cc21` (stereo not drawn), the Ki at Coagulation factor X [1] is 11900 nM; at Prothrombin, greater than 21000 nM.
As for `CN(C(=O)Cc1c[nH]c2ccc(C(=N)N)cc12)c1ccc(-c2ccccc2S(N)(=O)=O)cc1`, the inhibitory constant (Ki) turned out to be 41 nM on Coagulation factor X [1], 600 nM at Serine protease 1 and 14000 nM at Prothrombin.
On the same counts, the results for `Cc1cc(-c2ccccc2S(N)(=O)=O)ccc1NC(=O)Cc1c[nH]c2ccc(C(=N)N)cc12` are 2.3 nM, 340 nM and 1000 nM.
In the case of `CCOC(=O)C(CCc1ccc(C(=N)N)cc1)Cn1cnc2cc(C(=N)N)ccc21` (stereo not drawn), the figures for the Ki at Coagulation factor X [1] and at Prothrombin were 2200 nM and greater than 21000 nM, respectively.
On to `CCOC(=O)C(CCc1cccc(C(=N)N)c1)Cn1cnc2ccc(C(=N)N)cc21` (stereo not drawn), for which the values for the Ki at Coagulation factor X [1], at Serine protease 1 and at Prothrombin were 700 nM, 820 nM and 1900 nM, respectively.
For `N=C(N)c1ccc2[nH]cc(CC(=O)Nc3ccc(-c4ccccc4S(N)(=O)=O)cc3I)c2c1`, the Ki on Coagulation factor X [1] came to 0.6 nM; on Serine protease 1, 240 nM; at Prothrombin, 200 nM.
For `N=C(N)c1ccc2c(c1)ncn2CC(=O)Nc1ccc(-c2ccccc2S(N)(=O)=O)cc1`, in that order: 400 nM, 130 nM and 2700 nM.
The compound `N=C(N)c1ccc2[nH]cc(CC(=O)Nc3ccc(-c4ccccc4S(N)(=O)=O)cc3Cl)c2c1` gave a clearance in [3] of 50 mL/min/kg. The Ki at Coagulation factor X [1] was 0.7 nM; on Serine protease 1, 140 nM; on Prothrombin it was 500 nM; at Coagulation factor X [9], 0.79 nM. In addition, the Vd in data set [4] turned out to be 2.01 L/kg. This compound also showed a Cmax in data set [6] of 650 nM. This compound also showed an ID50 in the data set listed under Oryctolagus cuniculus [7] of 0.35 µM/h/kg. The compound also gave a half-life in data set [8] of 1.75 h.
`N=C(N)c1ccc2[nH]cc(CC(=O)Nc3ccc(-c4ccccc4S(N)(=O)=O)cn3)c2c1` showed a clearance in [3] of 61.7 mL/min/kg. Further, the Ki at Coagulation factor X [1] was 0.92 nM and 0.44 nM; at Serine protease 1, 150 nM; on Prothrombin, 2100 nM; on Coagulation factor X [9] it was 0.93 nM. Besides, the Vd in [4] came to 1.9 L/kg. Further, in data set [6], the maximum concentration (Cmax) turned out to be 2200 nM. This compound also showed an ID50 in the data set filed under Oryctolagus cuniculus [7] of 0.3 µM/h/kg. In data set [8], this compound had a half-life of 0.4 h.

For the origin of these results see ChEMBL document CHEMBL1133520, “Design, synthesis, and biological evaluation of potent and selective amidino bicyclic factor Xa inhibitors” (J Med Chem, 2000).
